System: Fibroblast
Test: Multiplex assay against human fibroblast
Format: toxicity, cell-based
Outline: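 Imaging took place on a CQ1 microscope at 37°C and 5% CO2 once compound had been added to live cells stained at seeding with Hoechst33342, BioTracker Green Microtubule Cytoskeleton Dye, MitoTracker Red and Annexin V Alexa Fluor 680. CellPathfinder machine-learning gating classed cells as Hoechst high-intensity objects or normal cells, classed normal cells as having healthy, pyknosed or fragmented nuclei, and classed pyknosed cells as mitotic or apoptotic. Tubulin, mitochondrial-mass and membrane-permeability phenotypes are per cents of the healthy-nucleus cells.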

[1] = 12 h, 1 µM, compound concentration 1 uM, replicate 1
[2] = 12 h, 1 µM, compound concentration 1 uM, replicate 2
[3] = 12 h, 10 µM, compound concentration 10 uM, replicate 1
[4] = 12 h, 10 µM, compound concentration 10 uM, replicate 2
[5] = 24 h, 1 µM, compound concentration 1 uM, replicate 1
[6] = 24 h, 1 µM, compound concentration 1 uM, replicate 2
[7] = 24 h, 10 µM, compound concentration 10 uM, replicate 1
[8] = 24 h, 10 µM, compound concentration 10 uM, replicate 2
[9] = 48 h, 1 µM, compound concentration 1 uM, replicate 1
[10] = 48 h, 1 µM, compound concentration 1 uM, replicate 2
[11] = 48 h, 10 µM, compound concentration 10 uM, replicate 1
[12] = 48 h, 10 µM, compound concentration 10 uM, replicate 2

Question: What does the source list for N#Cc1c(Oc2cccc(OS(=O)(=O)CCCC(F)(F)F)c2)cccc1C(F)(F)F?
Answer: Population Apoptotic (%) [1]: 51%; Population Fragmented Nuclei (%) [1]: 13%; Population Healthy Nuclei (%) [1]: 63%; Population Hoechst High Intensity Objects (%) [1]: 2%; Population Membrane Permeable-Phenotype (%) [1]: 1%; Population Mitochondria Different-Phenotype (%) [1]: 7%; Population Mitotic Cells (%) [1]: 48%; Population Normal (%) [1]: 97%; Population Pyknosed Nuclei (%) [1]: 23%; Population Tubulin-Different-Phenotype (%) [1]: 38%; Total Cell Count [1]: 146; Population Apoptotic (%) [2]: 38%; Population Fragmented Nuclei (%) [2]: 27%; Population Healthy Nuclei (%) [2]: 48%; Population Hoechst High Intensity Objects (%) [2]: 7%; Population Membrane Permeable-Phenotype (%) [2]: 9%; Population Mitotic Cells (%) [2]: 61%; Population Normal (%) [2]: 92%; Population Pyknosed Nuclei (%) [2]: 24%; Population Tubulin-Different-Phenotype (%) [2]: 59%; Total Cell Count [2]: 148; Population Apoptotic (%) [3]: 31%; Population Fragmented Nuclei (%) [3]: 14%; Population Healthy Nuclei (%) [3]: 59%; Population Hoechst High Intensity Objects (%) [3]: 6%; Population Membrane Permeable-Phenotype (%) [3]: 1%; Population Mitochondria Different-Phenotype (%) [3]: 7%; Population Mitotic Cells (%) [3]: 68%; Population Normal (%) [3]: 93%; Population Pyknosed Nuclei (%) [3]: 26%; Population Tubulin-Different-Phenotype (%) [3]: 36%; Total Cell Count [3]: 180; Population Apoptotic (%) [4]: 66%; Population Fragmented Nuclei (%) [4]: 42%; Population Healthy Nuclei (%) [4]: 22%; Population Hoechst High Intensity Objects (%) [4]: 7%; Population Membrane Permeable-Phenotype (%) [4]: 13%; Population Mitochondria Different-Phenotype (%) [4]: 3%; Population Mitotic Cells (%) [4]: 33%; Population Normal (%) [4]: 92%; Population Pyknosed Nuclei (%) [4]: 35%; Population Tubulin-Different-Phenotype (%) [4]: 75%; Total Cell Count [4]: 138; Population Apoptotic (%) [5]: 50%; Population Fragmented Nuclei (%) [5]: 20%; Population Healthy Nuclei (%) [5]: 62%; Population Hoechst High Intensity Objects (%) [5]: 6%; Population Membrane Permeable-Phenotype (%) [5]: 1%; Population Mitochondria Different-Phenotype (%) [5]: 4%; Population Mitotic Cells (%) [5]: 50%; Population Normal (%) [5]: 93%; Population Pyknosed Nuclei (%) [5]: 17%; Population Tubulin-Different-Phenotype (%) [5]: 45%; Total Cell Count [5]: 148; Population Apoptotic (%) [6]: 54%; Population Fragmented Nuclei (%) [6]: 33%; Population Healthy Nuclei (%) [6]: 50%; Population Hoechst High Intensity Objects (%) [6]: 3%; Population Membrane Permeable-Phenotype (%) [6]: 5%; Population Mitochondria Different-Phenotype (%) [6]: 5%; Population Mitotic Cells (%) [6]: 45%; Population Normal (%) [6]: 96%; Population Pyknosed Nuclei (%) [6]: 16%; Population Tubulin-Different-Phenotype (%) [6]: 57%; Total Cell Count [6]: 147; Population Apoptotic (%) [7]: 44%; Population Fragmented Nuclei (%) [7]: 13%; Population Healthy Nuclei (%) [7]: 59%; Population Hoechst High Intensity Objects (%) [7]: 5%; Population Membrane Permeable-Phenotype (%) [7]: 4%; Population Mitochondria Different-Phenotype (%) [7]: 12%; Population Mitotic Cells (%) [7]: 55%; Population Normal (%) [7]: 94%; Population Pyknosed Nuclei (%) [7]: 27%; Population Tubulin-Different-Phenotype (%) [7]: 43%; Total Cell Count [7]: 174; Population Apoptotic (%) [8]: 61%; Population Fragmented Nuclei (%) [8]: 40%; Population Healthy Nuclei (%) [8]: 23%; Population Hoechst High Intensity Objects (%) [8]: 8%; Population Membrane Permeable-Phenotype (%) [8]: 18%; Population Mitochondria Different-Phenotype (%) [8]: 22%; Population Mitotic Cells (%) [8]: 38%; Population Normal (%) [8]: 91%; Population Pyknosed Nuclei (%) [8]: 36%; Population Tubulin-Different-Phenotype (%) [8]: 77%; Total Cell Count [8]: 127; Population Apoptotic (%) [9]: 60%; Population Fragmented Nuclei (%) [9]: 18%; Population Healthy Nuclei (%) [9]: 66%; Population Hoechst High Intensity Objects (%) [9]: 7%; Population Membrane Permeable-Phenotype (%) [9]: 1%; Population Mitochondria Different-Phenotype (%) [9]: 5%; Population Mitotic Cells (%) [9]: 40%; Population Normal (%) [9]: 92%; Population Pyknosed Nuclei (%) [9]: 14%; Population Tubulin-Different-Phenotype (%) [9]: 42%; Total Cell Count [9]: 145; Population Apoptotic (%) [10]: 38%; Population Fragmented Nuclei (%) [10]: 26%; Population Healthy Nuclei (%) [10]: 59%; Population Hoechst High Intensity Objects (%) [10]: 5%; Population Membrane Permeable-Phenotype (%) [10]: 13%; Population Mitochondria Different-Phenotype (%) [10]: 2%; Population Mitotic Cells (%) [10]: 61%; Population Normal (%) [10]: 94%; Population Tubulin-Different-Phenotype (%) [10]: 56%; Total Cell Count [10]: 133; Population Apoptotic (%) [11]: 52%; Population Fragmented Nuclei (%) [11]: 20%; Population Healthy Nuclei (%) [11]: 54%; Population Hoechst High Intensity Objects (%) [11]: 9%; Population Membrane Permeable-Phenotype (%) [11]: 2%; Population Mitochondria Different-Phenotype (%) [11]: 12%; Population Mitotic Cells (%) [11]: 47%; Population Normal (%) [11]: 90%; Population Pyknosed Nuclei (%) [11]: 24%; Population Tubulin-Different-Phenotype (%) [11]: 47%; Total Cell Count [11]: 172; Population Apoptotic (%) [12]: 59%; Population Fragmented Nuclei (%) [12]: 43%; Population Healthy Nuclei (%) [12]: 31%; Population Hoechst High Intensity Objects (%) [12]: 2%; Population Membrane Permeable-Phenotype (%) [12]: 23%; Population Mitochondria Different-Phenotype (%) [12]: 15%; Population Mitotic Cells (%) [12]: 40%; Population Normal (%) [12]: 97%; Population Pyknosed Nuclei (%) [12]: 25%; Population Tubulin-Different-Phenotype (%) [12]: 89%; Total Cell Count [12]: 150
